This is a sample that favours compounds with a hit; in the whole collection about 11% have one here.
Htt clearance: clearance of mutant huntingtin inclusions, primary screen, imaging, HeLa Exon1htt(103Q)mCFP, confocal imaging | aggregate imaging; zero = plate's median compound well | inhibition, % at 1.5 µM | hit rate 0.42% among 47,000 | AID 853, 2007;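 active means inhibition of aggregate fluorescence above about 70%, also judged a hit by eye on the cell image, limit read from the data, passing the limit was not always enough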;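 further: cells exposed to compound for three days before fixation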
M1 agonist: M1 muscarinic receptor agonists, primary screen, CHO-M1 cells, Fluo-4 calcium, agonist mode; Fluo-4 calcium fluorescence; active compounds read high; B-score at 10 µM; hit rate 3% among 64,000; AID 626, 2007;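 active means fluorescence rise, raw or as B-score row- and column-corrected plate score, outside the 99.7% band of its plate's samples, either direction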
RORA act: activators of orphan receptor RORA, primary screen, cell-based, luminescence; Nuclear receptor ROR-alpha (Homo sapiens), P35398; CHO-K1 Gal4-RORA LBD luciferase reporter; percent increase over mock-subtracted basal signal; activation, % at 10 µM; hit rate 1.5% among 65,000; AID 560, 2006;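 active means activation above the mean of all tested compounds plus 3 SD, cut at about 49% in these data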;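 further: 0% = DMSO-treated RORA cells and 100% = added signal equal to DMSO minus mock-transfected cells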
D1 mod: D1 CRE-luciferase signal change, two-sided – cell-based, HEK293 D1, dopamine EC30, D1 allosteric modulator project, primary screen; D(1A) dopamine receptor (Homo sapiens), P21728; dopamine EC30 potentiation; actives deviate in either direction; B-score at 10 µM; hit rate 5.9% among 58,000; AID 641, 2007;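 active means luminescence count or its row- and column-corrected plate score outside the 99.7% band of the plate's sample wells, on either side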
M1 antag: antagonists of rat M1 muscarinic receptor | B-score at 10 µM | hit rate 3.4% among 64,000 | Muscarinic acetylcholine receptor M1 (Rattus norvegicus), P08482 | CHO-M1 cells, Fluo-4 calcium, ACh EC80 antagonist mode; active compounds read low | AID 628, 2007;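 active means calcium fluorescence response, raw or row-and-column corrected B-score, differing from the plate sample mean either way at a set confidence level, mostly lower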
SF-1 act: activators of human SF-1, primary screen, cell-based, CHO-K1, Gal4-SF-1 LBD, luciferase luminescence | AID 522, 2006 | CHO-K1 Gal4-SF-1 LBD luciferase reporter; % increase over DMSO SF-1-specific signal | hit rate 1.9% among 65,000 | Steroidogenic factor 1 (Homo sapiens), Q13285 | activation, % at 10 µM;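 active means activation above the mean activation of all tested compounds plus 3 SD, cut at about 50% in these data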
Target sequence (Q13285 whole entry, looked up, the tested form may be a part): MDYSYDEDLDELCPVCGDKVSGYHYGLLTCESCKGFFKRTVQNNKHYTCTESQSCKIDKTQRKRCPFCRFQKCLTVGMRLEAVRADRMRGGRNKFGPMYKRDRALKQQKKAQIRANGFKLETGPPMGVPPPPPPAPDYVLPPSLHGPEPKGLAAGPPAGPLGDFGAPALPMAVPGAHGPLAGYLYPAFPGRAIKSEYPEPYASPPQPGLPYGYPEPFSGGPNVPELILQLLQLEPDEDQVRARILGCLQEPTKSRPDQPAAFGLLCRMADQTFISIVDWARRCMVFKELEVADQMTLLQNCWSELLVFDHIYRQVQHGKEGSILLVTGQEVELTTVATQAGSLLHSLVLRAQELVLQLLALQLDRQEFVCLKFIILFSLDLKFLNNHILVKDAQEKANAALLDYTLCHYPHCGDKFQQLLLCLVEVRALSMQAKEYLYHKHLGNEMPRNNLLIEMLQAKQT
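material = CHO-K1 cells with Gal4–hSF-1 LBD chimera plus Gal4-driven luciferase | compound = 10 µM single point, 1% DMSO | incubation = 20 h compound exposure at 37 °C after 1 h cell settling | measured by = SteadyLite luciferase luminescence | evaluation = percent activation relative to DMSO median and mock-transfected background | control set = DMSO negative control and −SF1 background wells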
D1 PAM confirm: D1 receptor positive allosteric modulators, retest, confirmation, cell-based, HEK293 D1, CRE-luciferase, duplicate | shares compounds with D1 mod | dopamine EC30 potentiation; active compounds read high | luminescence at 10 µM | hit rate 88% among 2,200;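 active means luminescence in either of two replicates above the same-plate mean plus 3 SD of the low-dose dopamine control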
D1 no dopamine: D1 receptor agonism without dopamine, confirmation, mechanism study for D1 allosteric modulator project, cell-based, HEK293 D1, CRE-luciferase, secondary assay 1; hit rate 0.8% among 1,900; luminescence at 10 µM; luminescence, no dopamine; active compounds read high; shares compounds with D1 mod; in the data active means luminescence above about 3900
Isoprot counter: counter-screen for D1 modulators: isoproterenol response in HEK293 cells | shares compounds with D1 mod | HEK293 D1 CRE-luciferase, isoproterenol EC30 counter-screen | calls only at 10 µM | hit rate 63% among 2,200 | AID 647;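 active means luminescence in either replicate above plate mean of wells with a partly effective reference agonist dose plus 3 SD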;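 further: isoproterenol raises cAMP through native beta-adrenoceptor Gs so signal bypasses D1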
Starred values were filed as active, the others as inactive; i = inactive; nt = no result shown; + = active, no number.

SMILES	Htt clearance	M1 agonist	RORA act	D1 mod	M1 antag	SF-1 act	D1 PAM confirm	D1 no dopamine	Isoprot counter
CN(CC(=O)Nc1ccc2c(c1)OCCO2)S(=O)(=O)c1cccc2cccnc12	11.6	-0.028	-7.8	nt	0.0171	-6.0	nt	nt	nt
CNc1nc(C)c(C(=O)OCc2ccccc2)s1	nt	-0.908	35.2	17.6*	-0.495	9.0	16572*	1592	+
CCOc1cc(C2C(C(=O)c3ccc(C)o3)=C(O)C(=O)N2CCc2ccccc2)ccc1O (stereo unspecified)	nt	0.294	-16.4	-0.0871	-0.217	-12.4	nt	nt	nt
O=C(NCc1ccccc1)C(c1ccncc1)N(C(=O)c1csnn1)C1CC1 (stereo unspecified)	53.3	nt	nt	nt	nt	nt	nt	nt	nt
O=C(Cn1cnc2ccccc2c1=O)NCc1ccco1	-21.9	-0.463	19.3	-0.921	1.29	5.7	nt	nt	nt
CCN=C1SC(CC(=O)NC(N)=O)C(=O)N1CC (stereo unspecified)	nt	0.281	-12.0	4.31*	0.00206	-4.7	20476*	1496	+
COc1ccc(Cn2nnnc2CN(Cc2cc3ccc(C)cc3[nH]c2=O)C2CCCC2)cc1	68.5	-1.59	2.5	0.317	0.978	4.8	nt	nt	nt
COc1ncnc2c1NC(=O)CS2	11.3	0.278	24.8	0.621	0.116	-5.1	nt	nt	nt
O=C(Cn1nnc(-c2ccccc2F)n1)Nc1ccc(C(=O)N2CCOCC2)cc1	nt	-0.97	-0.4	-1.14	0.648	-14.0	nt	nt	nt
NC1=NC(c2cn(-c3ccccc3)nc2-c2cccs2)n2c(nc3ccccc32)N1 (stereo unspecified)	-52.9	-0.359	-7.6	4.26*	-0.298	0.5	7380*	1336	i
COC(=O)CSc1nnc(CNc2ccc(Cl)cc2)n1-c1ccccc1	-33.8	nt	nt	nt	nt	nt	nt	nt	nt
C=CCSc1nc(C)c2cc(C)cc(C)c2n1	-22.1	nt	nt	nt	nt	nt	nt	nt	nt
COCCSc1nc2c(c(=O)[nH]c(=O)n2C)n1CCC(C)C	nt	-0.495	7.5	11*	0.299	10.5	21024*	1464	+
COc1cc2c(cc1OC)-c1cc(OCc3cccnc3)nc(=O)n1CC2	nt	0.146	20.6	18.6*	-2.42	8.5	25704*	2128	+
CCOC(=O)c1c(C2CC2)csc1NC(C)=O	-44.5	2.27	-13.4	4.88*	0.573	-3.8	9548*	1704	i
CS(=O)(=O)c1sc2nc(-c3cccs3)cc(-c3ccccc3)c2c1N	8.7	-1.26	-2.6	5.14*	0.959	3.9	15760*	1468	i
CNc1nc(C)c(C(=O)OCC(=O)OC)s1	nt	nt	12.1	9.36*	nt	-2.7	13828*	1716	i
Clc1ccc(CCNc2nc3ccccc3n3nnnc23)cc1	-29.9	nt	nt	nt	nt	nt	nt	nt	nt
N#CCCCn1c(-c2ccccc2)noc1=O	17.4	-0.275	-4.4	6.36*	0.15	4.1	4628	1604	i
CC(C)Cn1c(NCCN(C)C)nc2c1c(=O)[nH]c(=O)n2C	17.4	-0.127	-8.5	-0.271	0.952	15.9	nt	nt	nt
CC(=O)c1ccc(N2CCCCCC2)c(F)c1	nt	0.649	-0.1	2.7*	-0.585	15.4	5360	1576	i
CCOC(=O)c1[nH]c(C)c(C(=O)Nc2ccc(Cl)cc2)c1C	-109.9	-0.183	6.2	-0.69	-0.684	24.0	nt	nt	nt

Assay outcomes: PubChem, several laboratories
